For nine compounds, Activity and inhibition results are on record in ChEMBL document CHEMBL3576855, “Spongosine production by a Vibrio harveyi strain associated with the sponge Tectitethya crypta” (J Nat Prod, 2015).

Series [1] concerns RAW264.7. In words: Cytotoxicity against mouse RAW264.7 cells assessed as cell viability after 48 hrs by MTT assay. The series is classed as cell-based. The following applies: raw264.7, 48 h.
The subject of series [2] is RAW264.7. The series is described as follows: Antiinflammatory activity in mouse RAW264.7 cells assessed as inhibition of LPS-stimulated nitric oxide production up to 30 ug/ml after 24 hrs by Colorimetry based Griess assay. The series is classed as functional, cell-based. In a few lines:
(§1)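 RAW 264.7 murine macrophages were pretreated with the nucleosides for 1 h at 0.1, 0.3, 1.0, 3.0, 10 and 30 μg/mL, with n = 6 wells per concentration. LPS (3 μg/mL) was then added and cells incubated 24 h. Nitrite was measured with Griess stain and expressed as percent reduction versus the LPS control. Significance was tested by ANOVA with Dunnett's test.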

In series [3] the test system is RAW264.7. The series is described as follows: Antiinflammatory activity in mouse RAW264.7 cells assessed as inhibition of LPS-stimulated nitric oxide production at 3 ug/ml after 24 hrs by Colorimetry based Griess assay. The series is classed as functional. The following applies: RAW264.7, 24 h. In a few lines: as §1
On the technique in general: The Griess reaction detects nitrite, a stable product of nitric oxide.

The source made the active and inactive calls. The rule behind the calls is not given here.

Broadly, the inhibition is the drop in the measured response relative to a control, in per cent.

In the case of `COc1nc(N)c2[nH]cnc2n1`, the Activity entry in series [1] was “Non-toxic”.

On to `COc1nc(N)c2nc[nH]c2n1`, for which, in series [2], the inhibition result was “Active”. In the case of `COc1nc(N)c2ncn([C@@H]3O[C@H](CO)[C@@H](O)[C@H]3O)c2n1` [BVT.115959], in series [3], the inhibition at 3 µg/mL came to 60%. In addition, the Activity result in series [1] is reported as “Non-toxic”. On to `Nc1nc(O)c2ncn([C@H]3C[C@H](O)[C@@H](CO)O3)c2n1`, for which the inhibition entry in series [2] was “Active”.

On to `Nc1nc2c([nH]c(=O)n2[C@H]2C[C@H](O)[C@@H](CO)O2)c(=O)[nH]1`, for which the inhibition result in series [2] is “Active”. As for `Nc1nc2c(ncn2[C@H]2C[C@H](O)[C@@H](CO)O2)c(=O)[nH]1` [DEOXYGUANOSINE], the Activity entry in series [1] was “Non-toxic”. Consider `Cc1cn([C@@H]2O[C@H](CO)[C@@H](O)[C@@H]2O)c(=O)[nH]c1=O`, for which the Activity result in series [1] was “Non-toxic”. Also, in series [2], the inhibition entry is “Active”. Taken in the same sequence, the figures for `COc1nc(N)c2ncn([C@H]3C[C@H](O)[C@@H](CO)O3)c2n1` were “Non-toxic” and “Active”. Regarding `Nc1nc2c(nc(O)n2[C@H]2C[C@H](O)[C@@H](CO)O2)c(=O)[nH]1`, the Activity result in series [1] is listed as “Non-toxic”.
